Assay outcomes (PubChem BioAssay)
TbMetRS inhib – blocks T. brucei methionyl-tRNA synthetase activity | 360,000 tested, 0.4% active | purified T. brucei MetRS, ATP depletion, Kinase-Glo luminescence | inhibition, % at 11.9 µM | AID 624268;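 active = inhibition above a per-plate cutoff of the control wells' mean inhibition plus 3 SD, cut at about 5.5% in these data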;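 also: 0% = DMSO wells median and 100% = median of wells with control inhibitor compound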
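Test system – parasite MetRS enzyme · Reagent – substrates ATP, L-methionine and bulk Escherichia coli tRNA · Doses – 11.9 µM compound single dose, 0.9% DMSO · Times – 15 min enzyme-compound preincubation, 2 h reaction, 10 min detection, 25 °C · Signal – Kinase-Glo luminescence, ATP depletion format · Controls – DMSO-only wells as low control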
SKN-1 block – C. elegans SKN-1 inhibition | 360,000 tested, 0.49% active | AID 624304 | C. elegans VP596 Pgst-4::GFP/RFP ratio, acrylamide-induced, 24 h | inhibition, % at 21.8 µM;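 active = interference check ratio from 0.5 to 1.5 plus GFP to RFP signal ratio inhibition reaching or exceeding a fixed threshold, cut at about 30% in these data, passing the limit was not always enough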
PREPL inh – human PREPL enzyme inhibition | Q4J6C6 | inhibition, % at 5.96 µM | recombinant PREPL, fluorescence polarization activity-based probe | 320,000 tested, 0.68% active; in the data active = inhibition above about 43%;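 also: 0% = enzyme with DMSO and 100% = wells lacking enzyme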
E coli Lon inh – inhibitors of E. coli Lon protease; purified E. coli Lon protease, fluorescence polarization; inhibition, % at 7.94 µM; 360,000 tested, 0.42% active; in the data active = inhibition above about 13%, passing the limit was not always enough;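 also: 0% = enzyme with probe and DMSO and 100% = no enzyme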
Target sequence (P0A9M0 whole entry, looked up): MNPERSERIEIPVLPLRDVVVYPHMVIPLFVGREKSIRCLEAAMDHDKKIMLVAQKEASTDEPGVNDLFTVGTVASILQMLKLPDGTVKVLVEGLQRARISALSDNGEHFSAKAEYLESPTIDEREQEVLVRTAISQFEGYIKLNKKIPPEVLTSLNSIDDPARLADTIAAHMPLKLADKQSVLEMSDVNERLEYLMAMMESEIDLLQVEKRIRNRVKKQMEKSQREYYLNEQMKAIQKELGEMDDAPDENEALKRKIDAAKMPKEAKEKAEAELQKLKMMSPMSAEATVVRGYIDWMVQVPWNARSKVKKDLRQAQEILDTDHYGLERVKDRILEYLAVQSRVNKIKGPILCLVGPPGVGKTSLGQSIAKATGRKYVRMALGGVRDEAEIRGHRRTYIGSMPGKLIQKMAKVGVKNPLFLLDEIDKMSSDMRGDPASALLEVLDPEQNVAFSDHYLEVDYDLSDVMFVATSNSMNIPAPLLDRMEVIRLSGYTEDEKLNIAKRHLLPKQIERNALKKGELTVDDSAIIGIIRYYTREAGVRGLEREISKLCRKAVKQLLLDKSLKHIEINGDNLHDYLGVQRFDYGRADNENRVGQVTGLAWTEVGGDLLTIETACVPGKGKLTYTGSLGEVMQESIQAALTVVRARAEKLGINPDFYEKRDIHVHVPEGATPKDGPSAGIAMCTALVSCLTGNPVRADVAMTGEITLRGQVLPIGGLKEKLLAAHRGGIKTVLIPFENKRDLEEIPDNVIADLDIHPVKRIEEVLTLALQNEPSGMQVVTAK
iPSC survival up – hiPSC single-cell survival enhancement | survival enhancement, % at 20 µM | ATPlite luminescence; 100% = ROCK inhibitor wells, 0% = DMSO | AID 602274 | 360,000 tested, 0.044% active; in the data active = survival enhancement above about 18%;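 also: cells exposed to compounds for 16 hours before the ATP read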
MT1-MMP act inh – MT1-MMP (human) activation inhibition; HT1080 RFP-PRO-GFP cells, GFP/RFP ratio fluorescence, overnight; percent of plate control window, DMSO zero; GFP/RFP ratio change, % at 20 µM; 360,000 tested, 0.061% active; AID 651647;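 active = GFP/RFP ratio change of at least 30% with cell ATP level not reduced by more than half and red fluorescence within 50% of control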
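Assay system: HT1080 RFP-PRO-GFP cells | Dosing: 20 µM single dose, 1% DMSO | Incubation: Cells overnight before dosing, compound overnight, 37 °C, 5% CO2 | Evaluation: GFP/RFP fluorescence ratio | Control set: DMSO-only wells and HT1080 RFP-L50D-GFP cell wells as references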
Tb MetRS conf – Trypanosoma brucei MetRS inhibition confirmed; shares compounds with TbMetRS inhib; T. brucei MetRS enzyme, luminescence (ATP depletion); AID 624412; 1,400 tested, 93% active; inhibition, % at 11.9 µM; in the data active = inhibition above about 7%
Jurkat cytotox – Jurkat T cell cytotoxicity for MetRS hits. Jurkat cells viability, ATP luminescence. inhibition, % at 8.3 µM. 1,400 tested, 12% active. shares compounds with TbMetRS inhib; in the data active = inhibition above about 15%;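 also: 0% = vehicle and 100% = reference inhibitor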
Tb MetRS inh FP – orthogonal test for Trypanosoma brucei MetRS inhibitors. inhibition, % at 11.9 µM. AID 651607. shares compounds with TbMetRS inhib. 1,400 tested, 44% active. purified T. brucei MetRS, fluorescence polarization; in the data active = inhibition above about 17%;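 also: 0% = vehicle wells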
* marks the source's active call; other numbers are inactive results; / = no result given. The list is not random: actives were taken first. Their share in the collection is about 1.8%.

SMILES	TbMetRS inhib	SKN-1 block	PREPL inh	E coli Lon inh	iPSC survival up	MT1-MMP act inh	Tb MetRS conf	Jurkat cytotox	Tb MetRS inh FP
Cc1cccc(NC(=O)CNC(=O)c2ccc(-n3cncn3)c([N+](=O)[O-])c2)c1C	19*	8	8	-8	0	5	51*	-6	27*
Cc1cc(C)cc(Cn2c3ccc(NC(=S)NCc4ccccc4F)cc3c(=O)n2C)c1	8.5*	7	/	4	-3	3	33*	-7	16
Cc1ccc(NC(=O)c2ccc(NCCN)c([N+](=O)[O-])c2)cc1Cl	1	9	41	-2	-1	10	/	/	/
O=C(c1ccco1)N1CCN(Cc2nc3ccccc3[nH]2)CC1	0	10	6	1	1	-9	/	/	/
O=c1c(Cc2ccc(Cl)cc2Cl)c(O)ccn1Cc1ccncc1	27*	8	0	5	-2	-16	39*	-2	27*
CCOCc1cc(CN2CCC(CCC(=O)NC3CC3)CC2)ccc1OC	-1	12	1	-9	0	1	/	/	/
COc1ccc(OC)c(C(O)c2ncc(-c3cccc4ccccc34)[nH]2)c1 (centres undefined)	0	-15	/	-1	0	-6	/	/	/
Cc1ccccc1-c1nnc(-c2cccs2)o1	-1	23	-4	-8	0	-5	/	/	/
COc1ccc(N2CCN(C(=O)CCCSc3nc4ccccc4[nH]3)CC2)cc1	6.6*	-10	3	-8	-4	-16	20*	4	7
COc1ccc(/C=C/C(=O)c2ccc3c(c2)OCO3)c(OC)c1	0	2	4	-5	-2	-8	/	/	/
CC(=O)N1CCC(N(C(=O)Nc2ccc(F)cc2)C2CCCC2)CC1	-1	-11	8	-8	4	-1	/	/	/
CCCc1cc(=O)oc2cc(C)cc(OCC(=O)NC(Cc3c[nH]c4ccc(O)cc34)C(=O)O)c12 (centres undefined)	7.0*	9	4	-8	2	13	12*	-3	-1
CCn1c(NCc2cc(OC)ccc2OC)nc2ccccc21	9.8*	5	-17	4	-2	-1	20*	2	4
CC(=O)Nc1ccc(Nc2ccc3nonc3c2[N+](=O)[O-])cc1	-1	4	20	5	0	8	/	/	/
CC(CNC(=S)Nc1cc(F)cc(F)c1)CSc1ccc(Cl)cc1 (centres undefined)	13*	8	-19	6	0	-2	25*	2	27*
C(=N\N1CCN(Cc2ccccc2)CC1)/c1ccc(-c2ccccc2)cc1	-1	0	1	-1	-1	1	/	/	/
C=CCn1c(NCc2cc(Cl)ccc2O)nc2ccccc21	13*	4	0	3	0	4	25*	0	9
CCC[C@@H](CN1CCC[C@H]1CN1C(N)=NC[C@H]1CC(C)C)N1C[C@@H](Cc2ccccc2)N(CCc2ccc(Cl)c(Cl)c2)C1=N	-2	-14	42	-9	2	1	/	/	/
C=CCSc1nc(C)c(CCCC)c(=O)[nH]1	-1	1	11	9	-2	1	/	/	/
CC(C)NC(=O)Nc1ccc2c(c1)CC(=O)N([C@@H](C)CO)C[C@H](C)[C@@H](CN(C)C(=O)NC1CCCCC1)O2	-1	15	7	-8	-1	5	/	/	/
O=C(NNS(=O)(=O)c1ccccc1)Nc1ccc(F)cc1	0	10	-1	0	0	1	/	/	/
Cc1ccc(C2NC(=NCc3ccccc3)Nc3nc(C)cc(=O)n32)cc1 (centres undefined)	7.6*	6	-28	-4	1	2	17*	-1	-1
CC(=O)Oc1ccccc1Cn1c(C)c(C(=O)NCc2cccc([N+](=O)[O-])c2)sc1=O	0	1	/	5	-2	5	/	/	/
CN(C)C(=O)c1c(NC(=O)c2ccccc2)sc2c1CCC2	0	16	5	-5	-1	-1	/	/	/
Cc1cccc(C)c1NC(=O)C(c1ccc(C(F)(F)F)cc1)n1c(=O)c(-c2ccccc2)nc2ccccc21 (centres undefined)	0	2	/	/	/	-5	/	/	/
SMILES	TbMetRS inhib	SKN-1 block	PREPL inh	E coli Lon inh	iPSC survival up	MT1-MMP act inh	Tb MetRS conf	Jurkat cytotox	Tb MetRS inh FP
C[C@@H]1C=C(C(=O)NCc2nc3ccccc3[nH]2)O[C@H](OCc2ccc(CO)cc2)C1	69*	7	-5	-2	0	3	96*	6	72*
Cc1[nH]c2ccccc2c1/C=N\NC(=O)CNc1ccc2c(c1)OCO2	0	1	29	2	1	-3	/	/	/
N#Cc1ccc(Sc2nc3ccccc3[nH]2)cc1C#N	17*	-29	-5	6	-3	3	29*	0	14
CCOc1cccc(C=NNc2ccc(S(=O)(=O)Nc3ccccc3C(=O)O)cc2[N+](=O)[O-])c1O	0	18	27	2	6	7	/	/	/
Cc1ccc(S(=O)(=O)Nn2c(O)c(C=C3N=c4ccccc4=N3)sc2=S)cc1	78*	4	11	3	0	8	93*	-7	57*
O=C(CSc1nc2ccc(Cl)cc2[nH]1)N1CCN(C(=O)c2ccco2)CC1	12*	-3	3	-7	1	-2	14*	17*	12
O=C(CSc1nc2ccc(Cl)cc2[nH]1)NC1CCCC1	14*	14	4	-13	0	-2	33*	1	14
Nc1cc(C(=O)N2CCN(c3cccc(Cl)c3)CC2)ccc1N1CC2CC(C1)c1cccc(=O)n1C2 (centres undefined)	1	4	/	6	0	2	/	/	/
CCN1C(=O)C(CC(=O)Nc2ccc(F)cc2)N(CCc2ccc(OC)cc2)C1=S (centres undefined)	30*	-8	13	4	-1	3	47*	-7	36*
CCOc1ccc(C2CC(c3ccccc3C)n3nc(N)nc3N2)cc1 (centres undefined)	0	-2	42	0	-2	2	/	/	/
O=C(NCCCc1ccccc1)c1ccc(-n2cncn2)c([N+](=O)[O-])c1	21*	7	12	-9	-1	2	58*	-1	35*
CCn1c(SCC(=O)c2c[nH]c3ccccc23)nc2cc(S(=O)(=O)N3CCOCC3)ccc21	18*	-4	22	-1	2	-2	82*	2	60*
